Measurements as given in ChEMBL document CHEMBL3751758, “Cysteine-Rich Peptide Family with Unusual Disulfide Connectivity from Jasminum sambac” (J Nat Prod, 2015).
Activity calls are given as the source filed them. No cut-off for these calls is given here. Bridge positions count the residues as written; N and C are the ends. Peptide text beside a SMILES is read from it.

Assays:
[1] = Stability of the compound in NH4HCO3 buffer assessed as trypsin (unknown origin)-mediated degradation at pH 7.8 at 37 degC after 1 hr by UPLC analysis; format: ADME; settings: human, pH 7.8, 1 h
[2] = (§1) Stability of the compound in 100 mM sodium citrate buffer assessed as pepsin (unknown origin)-mediated compound degradation by measuring intact compound level at pH 2.5 at 37 degC after 4 hrs by UPLC analysis; format: ADME; settings: human, buffer, pH 2.5, 4 h
[3] = molecular target: T1, Carboxypeptidase A1 (Homo sapiens, UniProt P15085); assay: Stability of the compound in Tris buffer assessed as carboxypeptidase A (unknown origin)-mediated compound degradation at pH 7.5 at 37 degC after 4 hrs by UPLC analysis; format: ADME; settings: pH 7.5, 4 h
T1 sequence (P15085 whole entry): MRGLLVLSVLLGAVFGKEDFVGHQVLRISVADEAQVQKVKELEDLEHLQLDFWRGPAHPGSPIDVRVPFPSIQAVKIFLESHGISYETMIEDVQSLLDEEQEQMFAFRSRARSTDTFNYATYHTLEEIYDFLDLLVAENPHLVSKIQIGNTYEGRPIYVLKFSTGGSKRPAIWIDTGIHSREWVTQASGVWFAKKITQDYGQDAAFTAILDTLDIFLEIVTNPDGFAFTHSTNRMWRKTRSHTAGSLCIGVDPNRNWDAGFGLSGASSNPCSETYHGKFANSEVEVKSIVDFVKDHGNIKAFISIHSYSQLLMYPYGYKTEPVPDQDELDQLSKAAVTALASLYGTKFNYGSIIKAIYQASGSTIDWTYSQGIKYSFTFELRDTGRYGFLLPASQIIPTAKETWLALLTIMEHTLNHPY
How it was run: (§2)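 Peptide was incubated with or without carboxypeptidase A at 50:1 (w/w) in 50 mM Tris/100 mM NaCl pH 7.5 at 37 °C for up to 6 h. Collected peaks were checked by MALDI-TOF, and stability was judged from UPLC peak areas.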

[4] = test system: trypsin; assay: Stability of the compound in NH4HCO3 buffer assessed as trypsin (unknown origin)-mediated degradation by measuring intact compound level at pH 7.8 at 37 degC after 8 hrs by UPLC analysis; format: ADME; settings: human, read-out: Stability
[5] = Stability of the compound in boiling water assessed as compound remaining after 1 hr by UPLC analysis; format: physicochemical; settings: read-out: Stability
[6] = test system: pepsin; assay: as §1; format: ADME; settings: human, pepsin in 100 mM sodium citrate buffer, pH 2.5; read-out: Stability
[7] = test system: Vero; assay: Cytotoxicity against African green monkey Vero cells at 10 uM after 24 hrs by Presto Blue-based cell viability assay; settings: chlorocebus sabaeus
How it was run: (§3)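 Cells were seeded at 8 x 10^3 per well in DMEM with 10% FBS and 1% penicillin/streptomycin, at 37 °C under 5% CO2. After 24 h, peptide was added at 0.01–10 µM in triplicate for 24 h. PrestoBlue was then added for 1 h at 37 °C and absorbance read at 570 nm. Controls were 1% Triton X-100 and PBS.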

[8] = test system: HUVEC; assay: Cytotoxicity against HUVEC at 10 uM after 24 hrs by Presto Blue-based cell viability assay; settings: human; how it was run: as §3
[9] = Hemolytic activity in human type O+ erythrocytes up to 10 uM after 4 hrs by spectrophotometric analysis; format: ADME, cell-based; settings: erythrocyte
How it was run: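 Erythrocytes came from fresh type O+ blood of a healthy volunteer. Cells were pelleted at 1000 rpm for 15 min, washed three times in PBS and diluted 100X in PBS. Peptide at various concentrations was mixed with an equal volume of cells for 4 h at 37 °C. Plates were spun at 1000 rpm for 5 min and supernatant absorbance read at 415 nm. Controls were 0.1% Triton X-100 and PBS.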

[10] = test system: Staphylococcus aureus; assay: Antibacterial activity against Staphylococcus aureus ATCC 12600 up to 100 uM by radial diffusion assay; format: functional, organism-based
How it was run: (§4)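 Radial diffusion assay under low-salt conditions (10 mM Na3PO4). Strains were grown in trypticase soy broth. D4R peptide dendrimer was the positive control.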

[11] = test system: Escherichia coli; assay: Antibacterial activity against Escherichia coli ATCC 25922 up to 100 uM by radial diffusion assay; format: functional, organism-based; how it was run: as §4
[12] = test system: Candida albicans; assay: Antifungal activity against Candida albicans 11006 up to 100 uM by radial diffusion assay; format: functional, organism-based; how it was run: as §4
[13] = molecular target: T2, Carboxypeptidase A1 (Bos taurus) (UniProt P00730); assay: Inhibition of bovine carboxypeptidase A using N-(4-methoxyphenylazoformyl)phenylalanine as substrate at 0.1 to 100 uM
T2 sequence (whole entry): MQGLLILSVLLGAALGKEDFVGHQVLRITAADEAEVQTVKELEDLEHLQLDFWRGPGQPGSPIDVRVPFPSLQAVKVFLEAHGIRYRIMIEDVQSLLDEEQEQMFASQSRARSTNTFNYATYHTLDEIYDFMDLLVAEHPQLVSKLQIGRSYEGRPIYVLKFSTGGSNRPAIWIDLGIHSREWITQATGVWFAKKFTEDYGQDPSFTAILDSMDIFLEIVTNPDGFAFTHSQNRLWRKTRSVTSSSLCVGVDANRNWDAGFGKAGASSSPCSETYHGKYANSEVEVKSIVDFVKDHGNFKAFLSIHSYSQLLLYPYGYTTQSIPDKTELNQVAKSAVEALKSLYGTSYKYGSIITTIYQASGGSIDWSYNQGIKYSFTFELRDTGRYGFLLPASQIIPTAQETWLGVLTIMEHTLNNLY
How it was run: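 Peptide at 0.1–100 µM was combined with 0.1 mM N-(4-methoxyphenylazoformyl)phenylalanine substrate. The reaction was started with 25 nM bovine carboxypeptidase A, and substrate hydrolysis was followed at 350 nm.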

[14] = molecular target: T3, carboxypeptidase A (Homo sapiens, UniProt P15085); assay: Stability of the compound in Tris buffer assessed as carboxypeptidase A (unknown origin)-mediated compound degradation by measuring intact compound level at pH 7.5 at 37 degC after 6 hrs by UPLC analysis; format: ADME; settings: read-out: Stability; how it was run: as §2
T3 sequence (P15085 whole entry): T1 sequence (P15085 whole entry)

Compound | Stability [1] | Stability [2] | Stability [3] | remaining at 8 h [4] [%] | remaining at 1 h [5] [%] | remaining at 4 h [6] [%] | Activity [7] | Activity [8] | Activity [9] | Activity [10] | Activity [11] | Activity [12] | inhibition [13] | remaining at 6 h [14] [%]
CC(C)C[C@H](NC(=O)[C@@H]1CCCN1C(=O)[C@H](CO)NC(=O)[C@H](Cc1ccccc1)NC(=O)CNC(=O)[C@@H]1CCCN1C(=O)[C@@H]1CCCN1C(=O)[C@H](CCCN=C(N)N)NC(=O)[C@@H](N)CCCCN)C(=O)O | Unstable | Unstable | Unstable |  |  |  |  |  |  |  |  |  |  | 
CC[C@H](C)[C@H](NC(=O)[C@@H](NC(=O)[C@H](CC(N)=O)NC(=O)[C@@H]1CSSC[C@@H]2NC(=O)[C@H](CC(=O)O)NC(=O)[C@H](CO)NC(=O)[C@H](CC(N)=O)NC(=O)[C@H](CO)NC(=O)[C@H](CCCNC(=N)N)NC(=O)[C@@H]3CSSC[C@H](NC(=O)[C@H]([C@@H](C)CC)NC(=O)[C@H](CCCNC(=N)N)NC(=O)[C@H](Cc4c[nH]c5ccccc45)NC(=O)[C@H]([C@@H](C)CC)NC(=O)[C@H]([C@@H](C)CC)NC(=O)[C@H](CC(N)=O)NC2=O)C(=O)N[C@@H](CCCNC(=N)N)C(=O)N[C@@H](CC(=O)O)C(=O)NCC(=O)N[C@@H](CSSC[C@H](NC(=O)[C@H](CC(C)C)NC(=O)[C@@H](N)CCC(N)=O)C(=O)N[C@@H](CC(C)C)C(=O)N[C@@H](CCC(N)=O)C(=O)N3)C(=O)N1)C(C)C)C(=O)O (H-QLCLQCRSNSDCNIIWRICRDGCCNVI-OH; disulfide 3-23, 6-19, 12-24) |  |  |  | 73 | 96 | > 90 | Non-toxic | Non-toxic | Non-toxic | inactive | inactive | inactive | inactive | > 90
CC(C)C[C@H](NC(=O)[C@H](CCCNC(=N)N)NC(=O)CNC(=O)[C@H](CCCNC(=N)N)NC(=O)[C@H](CCCNC(=N)N)NC(=O)[C@H](Cc1ccc(O)cc1)NC(=O)[C@H](CC(C)C)NC(=O)[C@@H](N)CCCNC(=N)N)C(=O)N[C@@H](Cc1ccc(O)cc1)C(=O)N[C@@H](CCCNC(=N)N)C(=O)N[C@@H](CCCNC(=N)N)C(=O)N[C@@H](CC(N)=O)C(=O)N[C@@H](Cc1cnc[nH]1)C(=O)N[C@H](C(=O)O)C(C)C (H-RLYRRGRLYRRNHV-OH) | Unstable | Unstable | Unstable |  |  |  |  |  |  |  |  |  |  | 
